# Screening results deposited in PubChem BioAssay by several laboratories.
# This is a sample that favours compounds with a hit; in the whole collection about 2.3% have one here.
# TRPC4 inh = TRPC4 (mouse) channel inhibition; AID 2247; 300,000 compounds, 0.39% hits; HEK293 TRPC4beta/mu-opioid, DAMGO-evoked Fluo4 calcium flux; stronger effect = lower value; Q9QUQ5; B-score at 10 µM;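 active means B-score over 3 SD under the library average, no early fluorescence shift, positive overall ratio signal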
# Target sequence (Q9QUQ5 whole entry, looked up): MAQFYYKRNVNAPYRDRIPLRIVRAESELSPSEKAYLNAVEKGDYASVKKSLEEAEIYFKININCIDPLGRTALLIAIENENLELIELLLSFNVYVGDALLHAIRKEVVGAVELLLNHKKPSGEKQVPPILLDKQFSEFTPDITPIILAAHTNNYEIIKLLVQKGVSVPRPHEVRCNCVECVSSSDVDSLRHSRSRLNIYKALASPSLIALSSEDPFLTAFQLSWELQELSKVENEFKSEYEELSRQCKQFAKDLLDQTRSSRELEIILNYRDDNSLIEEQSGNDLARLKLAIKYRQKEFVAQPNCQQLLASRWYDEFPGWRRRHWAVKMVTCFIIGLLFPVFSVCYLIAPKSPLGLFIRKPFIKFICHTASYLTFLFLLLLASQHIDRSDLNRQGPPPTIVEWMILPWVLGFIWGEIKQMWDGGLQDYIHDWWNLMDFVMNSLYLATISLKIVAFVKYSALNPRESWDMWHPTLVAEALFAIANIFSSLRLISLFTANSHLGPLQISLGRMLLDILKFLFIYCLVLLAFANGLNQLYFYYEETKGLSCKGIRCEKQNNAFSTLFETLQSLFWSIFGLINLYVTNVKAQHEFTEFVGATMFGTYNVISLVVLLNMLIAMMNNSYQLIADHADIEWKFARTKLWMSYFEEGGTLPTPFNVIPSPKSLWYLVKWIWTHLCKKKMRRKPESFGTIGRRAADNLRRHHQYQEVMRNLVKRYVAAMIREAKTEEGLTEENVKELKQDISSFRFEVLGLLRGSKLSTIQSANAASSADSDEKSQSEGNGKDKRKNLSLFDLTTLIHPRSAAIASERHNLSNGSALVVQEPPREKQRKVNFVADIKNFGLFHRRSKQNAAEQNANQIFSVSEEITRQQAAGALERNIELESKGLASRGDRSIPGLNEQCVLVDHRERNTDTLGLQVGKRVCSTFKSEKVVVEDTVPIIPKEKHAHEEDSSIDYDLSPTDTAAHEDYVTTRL
#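 Assay system: HEK293 cells with stable TRPC4beta plus mu-opioid receptor expression; Probe or stimulus: DAMGO in two steps, submaximal then maximal; Dosing: single-point compound dosing; Measured by: Fluo4 calcium-dye fluorescence, kinetic read; Read-out basis: B score from integrated Fluo4 fluorescence ratio.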
# TRPC6 activator = activates the mouse TRPC6 cation channel | Q61143 | HEK293-TRPC6 membrane potential dye fluorescence; stronger effect = higher value | B-score at 10 µM | 310,000 compounds, 0.13% hits | AID 2550;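 active means B-score of the integrated fluorescence ratio above library mean plus 3 SD, and starting fluorescence ratio within library mean plus 5 SD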;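 further: higher score means more depolarization so channel activation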
# DNA FID counter = displaces DNA intercalator in HCV helicase counter-screen | DNA fluorescent intercalator displacement, fluorescence | inhibition, % at 7.9 µM | 290,000 compounds, 0.17% hits; in the data active means inhibition above about 37%;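 further: 0% = vehicle and 100% = reference compound; higher means more ethidium bromide displaced from hairpin DNA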
# TRPC6 inhibitor = inhibitors of mouse TRPC6 channel; B-score at 10 µM; 310,000 compounds, 1.1% hits; HEK293-TRPC6, membrane potential dye, ACh-evoked depolarization; stronger effect = lower value; AID 2553; Q61143;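 active means B-score under library mean minus 3 SD, initial fluorescence not abnormally high, positive integrated signal ratio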;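 further: B-score derived from integrated fluorescence ratio over the kinetic read; more negative B-score means stronger inhibition of depolarization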
# TRPC4 potent = allosteric potentiators of mouse TRPC4 channel | HEK293 TRPC4beta/mu-opioid, DAMGO EC20, Fluo-4 Ca2+ flux; stronger effect = higher value | B-score at 10 µM | 310,000 compounds, 0.42% hits | AID 2227;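 active means B-score of calcium response area above 5 SD of library B-scores, with initial fluorescence ratio within 5 SD of library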;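 further: B-score of integrated fluorescence ratio over time as area under calcium response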
# TRPC4 agonist = TRPC4 (mouse) channel activation; HEK293 TRPC4beta/mu-opioid, Fluo4 calcium fluorescence; stronger effect = higher value; B-score at 10 µM; 310,000 compounds, 0.49% hits; AID 2237;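 active means B-score above 5 SD of library B-scores, and initial fluorescence ratio not above library mean plus 5 SD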;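 further: positive B-score marks a calcium rise read as TRPC4 activation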
#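 Assay system – TRPC4beta and mu-opioid receptor HEK293 stable cells · Measured by – Fluo4 fluorescence, kinetic · Schedule – dye loading 45 min room temperature, 110 s kinetic read · Read-out – B-scored integrated calcium fluorescence ratio · Controls – buffer and maximal DAMGO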
# The depositor's hits bear a star; i = inactive; x = no result given; ! = not active in a repeat.
SMILES,TRPC4 inh,TRPC6 activator,DNA FID counter,TRPC6 inhibitor,TRPC4 potent,TRPC4 agonist
COc1ccc(-c2cc(=O)oc3c(C)c(OC(C)C(=O)N4C[C@H]5C[C@@H](C4)c4cccc(=O)n4C5)ccc23)cc1 (stereo partly drawn),i,i,-41,i,i,i
CC(C)Oc1ccc(CCN)cc1Cl,i,i,1,i,i,i
CC(C)N1CCN(c2ccc(O)cc2)CC1,i,i,6,i,i,i
CCn1cc(CN2CCCC(C(=O)c3cccc(OC)c3)C2)c(C)n1 (stereo not drawn),i,i,0,i,i,53*
COc1cc(CN2CC=C(c3ccc(F)cc3)CC2)cc(OC)c1,i,i,9,i,i,i
Cc1nn(C)cc1/C=C1/CC2C3CC=C4CC(O)CCC4(C)C3CCC2(C)C1=O (stereo not drawn),i,i,-18,i,10*,i
CCCc1cc(=O)oc2cc(OCC(=O)N3C[C@H]4C[C@@H](C3)c3cccc(=O)n3C4)ccc12,i,i,-25,i,i,i
CN1CCN(c2cc([N+](=O)[O-])ccc2Cl)CC1,i,i,3,i,i,i
O=C1C2CCCN2C(c2ccncc2)N1c1ccc(Cl)c(Cl)c1 (stereo not drawn),i,i,-4,i,11*,i
CCC(COC(=O)c1cc(OC)c(OC)c(OC)c1)(c1ccccc1)N(C)C (stereo not drawn),i,i,3,i,i,54*!
COc1ccc(CN2CCCC(C(=O)c3sccc3C)C2)cc1O (stereo not drawn),-7*,i,0,i,i,i
N=c1c2c(n(Cc3ccc(Cl)cc3Cl)c3c1CCC3)CCCC2,i,i,8,-5.1*,i,i
O=C(Cc1ccccc1)N1CCN(Cc2ccc(F)cc2)CC1,i,i,-12,i,i,i
CC1(C)CC(CCNCc2ccc3c(c2)OCO3)(Cc2ccccc2)CCO1 (stereo not drawn),i,i,20,i,i,60*
O=C1C2CCCN2C(c2cccnc2)N1c1ccc(Cl)c(Cl)c1 (stereo not drawn),i,i,-3,i,i,i
COc1ccc(-n2c(CNCCc3ccc(C)cc3)nc3ccccc3c2=O)cc1,i,i,-4,i,i,134*
CCC(=O)OC1(Cc2ccc(CC)cc2)CC(C)N(C)CC1C (stereo not drawn),-8*,i,16,i,i,48*
O=C(c1ccc(C(F)(F)F)cc1)C1CCCN(Cc2ccncc2)C1 (stereo not drawn),i,i,-8,i,i,51*
NC(Cc1nc2ccccc2[nH]1)c1ccc(Cl)cc1 (stereo not drawn),i,i,7,i,i,i
Cc1ccc(C(=O)O)cc1N=Nc1c(O)[nH]c(=O)[nH]c1=O,i,i,0,i,i,i
CC(N)Cc1c[nH]c2ccc(Cl)cc12 (stereo not drawn),i,i,3,i,13*,i
CN(C)C(CNC(=O)Cc1ccc(Br)cc1)c1ccccc1 (stereo not drawn),i,i,1,i,i,175*
CCOC(=O)c1cc(C)n(CCc2cnc[nH]2)c1C,i,i,3,i,i,138*
NCCc1c[nH]c2ccccc12,x,x,2,x,x,x
COc1ccc(C(CN(C)C)C2(O)CCCCC2)cc1 (stereo not drawn),i,i,x,i,i,i
Cc1c(N=Nc2c(O)[nH]c(=S)[nH]c2=O)c(=O)n(-c2ccccc2)n1C,i,i,0,i,i,i
N[C@@H](Cc1c[nH]c2ccccc12)c1nnc(SCc2ccc(Cl)cc2)o1,i,i,-3,i,i,i
O=P(Nc1ccccc1Cl)(c1ccccc1)c1nc2c(s1)CCCC2 (stereo not drawn),i,i,-32,i,14*,i
